Laboratory results taken from ChEMBL document CHEMBL1143270, “Identification of amidoheteroaryls as potent inhibitors of mutant (V600E) B-Raf kinase with in vivo activity” (Bioorg Med Chem Lett, 2009).

Columns and labels:
Assay type in all cases: ADME, organism-based
[1] = Clearance in Wistar rat at 3 mg/kg, iv and 10 mg/kg, po; details: in vivo
[2] = Half life in Wistar rat at 3 mg/kg, iv and 10 mg/kg, po; details: in vivo
[3] = Volume of distribution at steady state in Wistar rat at 3 mg/kg, iv and 10 mg/kg, po; details: in vivo, read-out: Vdss
[4] = Bioavailability in Wistar rat at 3 mg/kg, iv and 10 mg/kg, po; details: in vivo
In short: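 Male Han Wistar rats. The iv dose was given as a DMA/PEG/saline (40/40/20) solution and the po dose as a 0.1% HPMC suspension.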

Row | SMILES | clearance [1] [mL/min/kg] | half-life [2] [min] | Vd [3] [L/kg] | bioavailability [4] [%]
1 | CNc1ccc(NC(=O)c2cc(NC(=O)c3cccc(C(C)(C)C#N)c3)ccc2C)cn1 | 53.5 | 36 | 1.7 | 15
2 | Cc1ccc(NC(=O)c2cccc(C(C)(C)C#N)c2)cc1C(=O)Nc1cnc(N)c(Cl)c1 | 9.5 | 60 | 0.8 | 30
3 | Nc1ncc(NC(=O)c2cc(NC(=O)c3cccc(C(F)(F)F)c3)ccc2Cl)cc1Cl | 11 | 84 | 1.2 | 96
4 | CC(=O)Nc1ccc(NC(=O)c2cc(NC(=O)c3cccc(C(C)(C)C#N)c3)ccc2C)cn1 | 64 | 42 | 2.7 | 10
5 | Cc1ccc(NC(=O)c2cccc(C(F)(F)F)c2)cc1C(=O)Nc1cnc(N)c(Cl)c1 | 8 | 96 | 1 | 78
6 | Cc1ccc(NC(=O)c2cccc(C(C)(C)C#N)c2)cc1C(=O)Nc1ccc(N)nc1 | 75.5 | 36 | 2.3 | 

More lines, now with the values ahead:

Row | clearance [1] [mL/min/kg] | half-life [2] [min] | Vd [3] [L/kg] | bioavailability [4] [%] | SMILES
7 | 56 | 30 | 1.7 |  | COc1cncc(NC(=O)c2cc(NC(=O)c3cccc(C(C)(C)C#N)c3)ccc2C)c1
8 | 60 | 54 | 3.1 | 45 | Cc1ccc(NC(=O)c2cccc(C(C)(C)C#N)c2)cc1C(=O)Nc1cncc(Cl)c1
9 | 42.5 | 96 | 2.5 | 17 | Cc1ccc(NC(=O)c2cccc(C(C)(C)C#N)c2)cc1C(=O)Nc1cccnc1
10 | 47.5 | 48 | 2.9 | 73 | Cc1ccc(NC(=O)c2cc(NC(=O)c3cccc(C(C)(C)C#N)c3)ccc2C)cn1
11 | 32.5 | 48 | 1.4 | 4 | Cc1cncc(NC(=O)c2cc(NC(=O)c3cccc(C(C)(C)C#N)c3)ccc2C)c1
